Most compounds without a hit are left out; they make up all but 4.1% or so of the library.
KCNK3 inh – human KCNK3 channel inhibition, primary screen. O14649. CHO-KCNK3 thallium flux, FluxOR fluorescence; active compounds read low. B-score at 10 µM. actives 0.84% (n = 340,000). AID 602410;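 active = B-score under library mean minus 4 SD, starting fluorescence ratio at most library mean plus 5 SD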;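 also: more negative B-score means stronger inhibition of thallium flux through KCNK3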
KCNK9 block – inhibitors of human KCNK9 two-pore domain potassium channel | Q9NPC2 | HEK293 KCNK9, FluxOR thallium flux fluorescence; active compounds read low | B-score at 10 µM | actives 1.2% (n = 310,000);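 active = ratio B-score over 3 SD below the library mean, with starting fluorescence within 5 SD of its mean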;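 also: negative B-score means less thallium flux so channel inhibition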
hERG protect – compounds protecting human hERG from proarrhythmic drug block; Q12809; actives 0.51% (n = 310,000); activation (rescue from dofetilide block), less the hit threshold, % at 10 µM; CHO-hERG, FluxOR thallium flux, dofetilide IC70 present;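 active = activation above the mean of controls blocked by dofetilide plus 5 SD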;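 also: thallium influx through hERG after potassium depolarization seen as dye fluorescence rise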
KCNQ1 block – blocks the human KCNQ1 potassium channel; P51787; CHO-K1 KCNQ1, FluxOR thallium flux fluorescence; active compounds read high; B-score at 10 µM; actives 1.3% (n = 310,000);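 active = compounds whose thallium flux B-score, printed positive for inhibition, exceeds three library SD while starting fluorescence stays within three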;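 also: channel opened by potassium depolarization with thallium stimulus after 20 min compound exposure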
KCNQ1 act – potentiators or activators of human KCNQ1 potassium channel. actives 0.35% (n = 310,000). CHO-K1 KCNQ1, thallium flux FluxOR fluorescence; active compounds read high. P51787. B-score at 10 µM;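 active = fluorescence ratio B-score, a plate-corrected score, at least three library SD, with initial intensity B-score within 5 SD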
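Medium – assay buffer, equal DMSO in all wells · Material – CHO-K1 cell line with stable KCNQ1 potassium channel expression · Signal – kinetic FluxOR thallium fluorescence, 10-s 1-Hz baseline, 110-s post-stimulus read · Compound – single concentration per compound, DMSO matched to controls · Schedule – 37 °C overnight plating, 90-min dark dye load, 20-min compound pretreatment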
Cl transport mod – modulators of human KCC2 chloride dependent transport; Q9H2X9; KCC2 cells, thallium flux FluoZin-2 fluorescence; B-score of Tl+ flux slope (higher = more flux/activation; lower = inhibition) at 10 µM; actives 2.2% (n = 190,000); AID 1456;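 active = thallium flux slope and its plate-corrected score both differing from the plate sample mean at a set confidence after two filtering rounds, in either direction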;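 also: slope of fluorescence scaled to starting intensity during 10 to 20 s after thallium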
KCNK9 inh conf – human KCNK9 inhibitor confirmation; shares compounds with KCNK9 block; HEK293 KCNK9 cells, FluxOR thallium flux fluorescence; inhibition, % at 10 µM; actives 43% (n = 4,900);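 active = thallium signal inhibited by more than 5 SD of the compound-free buffer control wells, on both duplicate plates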
Kir21 sel – selectivity of KCNK9 modulators against mouse Kir2.1; Kir2.1 cells, FluxOR thallium flux fluorescence; shares compounds with KCNK9 block; inhibition, % at 10 µM; actives 4% (n = 4,900); AID 492993;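 active = thallium signal drop more than 5 SD beyond the mean of the no-compound control wells, seen in both duplicate plates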;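 also: signal is fluorescence rise after thallium addition divided by baseline fluorescence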
KCNK9 uninduced – second counter-screen for KCNK9 modulators: effect in non-induced cells; actives 40% (n = 4,900); non-induced KCNK9-HEK293, FluxOR thallium flux; AID 492997; inhibition, % at 10 µM; shares compounds with KCNK9 block;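 active = thallium signal drop beyond 5 SD of the untreated control mean, on both duplicate plates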
Hits are given with their value; - = inactive; . = no result given.

SMILES	KCNK3 inh	KCNK9 block	hERG protect	KCNQ1 block	KCNQ1 act	Cl transport mod	KCNK9 inh conf	Kir21 sel	KCNK9 uninduced
COc1ccccc1N1CCN(CCCCOc2cccc3ccccc23)CC1	-	-	-	-	-	-	-	-	-
Cc1nc(Nc2ccc3c(c2)OCCO3)c2oc3ccccc3c2n1	-	-	-	-	-	-	.	.	.
O=C(O)C(Cc1ccccc1)N1C(=O)/C(=C/c2ccccc2)SC1=S (centres undefined)	-	-	-	-	-	-	-	-	-
c1ccc(NCCC2OCC3(CO2)COC(CCNc2ccccc2)OC3)cc1 (centres undefined)	-	.	.	.	.	.	.	.	.
Cc1ccc(C(c2nnnn2C(C)(C)C)N(Cc2ccco2)Cc2cccs2)cc1 (centres undefined)	-	-17.2	-	-	-	-	65.5%	-	30.5%
O=C(c1cccs1)N1N=C(c2ccc(O)cc2)CC1c1ccccc1 (centres undefined)	-	-	-	-	-	-	.	.	.
O=C(Nc1cccc(S(=O)(=O)N2CCCCCC2)c1)C1CCN(C(=O)c2ccc(F)cc2)CC1	-	-	-	-	-	.	-	-	-
Clc1ccc(-c2nnc(Sc3nc4ccccc4o3)c3ccccc23)cc1	-	-	-	-	-	-	-	-	-
COc1ccc(OC)c(C(c2nnnn2C2CCCC2)N2CCN(c3ccc(F)cc3)CC2)c1 (centres undefined)	-	-14.6	-	6	-	-	51.5%	-	44.0%
Cc1cccc(N2CCN(C(=O)CCC(=O)N3CC(C)Oc4ccccc43)CC2)c1C (centres undefined)	-	-	-	-	-	.	-	-	-
COc1ccc(C(C(=O)NC2CCCC2)N(Cc2ccco2)C(=O)c2snc(C(N)=O)c2N)cc1OC (centres undefined)	-	-	-	-	-	.	.	.	.
CC(C)n1cc2c(N)ncnc2n1	-	.	.	.	.	.	.	.	.
CSc1ccccc1OCc1cc(C(=O)N2CCc3c(Cl)cccc3C2)no1	-	-	-	-	-	.	-	-	-
CCSC(=O)N=Nc1ccc(O)cc1	-	.	.	.	.	.	.	.	.
CN(CC(=O)NC(=O)NCc1ccccc1)CC(=O)Nc1ccc(Cl)c(Cl)c1	-	.	.	.	.	.	.	.	.
CCCOC(=O)Cn1cnc2scc(-c3ccc(OC)cc3)c2c1=O	-	-	-	-	-	.	-	-	-
O=C(OCc1ccc(Br)cc1)c1cccc(S(=O)(=O)N2CCCC2)c1	-	-12	-	-	-	.	-	-	34%
CCOC(=O)/C(C#N)=N\Nc1cc(Cl)ccc1OC	-	-	-	-	-	-	.	.	.
CCOc1ccc(Br)cc1C1=NN(C(C)=O)C(c2ccc([N+](=O)[O-])s2)O1 (centres undefined)	-10.2	-10.3	-	-	-	.	63.0%	-	39.5%
CCc1ccc(/C=C2\SC(=S)N(CCCC(=O)Nc3ccccc3C(=O)O)C2=O)cc1	-	-	-	-	-	.	-	-	-
O=C(COc1ccc(S(=O)(=O)NCc2ccccc2)cc1)NCc1cccnc1	-	-	-	-	-	.	.	.	.
COc1ccc(C(=O)CCC(=O)N2CCN(c3cc(C)ccc3C)CC2)cc1	-	-	-	-	-	.	-	-	-
CCN(CC)S(=O)(=O)c1cc(OC)ccc1N=Nc1ccc(O)c2ncccc12	-	-	17	-	-	.	-	-	-
Cc1ccccc1OCCC(=O)N1CCN(S(=O)(=O)c2ccc(Br)cc2)CC1	-	.	.	.	.	.	.	.	.
O=C(c1ccc(F)cc1)N1CCN(c2cc(N3CCCCC3)c(F)cc2[N+](=O)[O-])CC1	-	-	-	-	-	.	-	-	-
O=C1CCC(/C=C/c2ccccc2)=NN1Cc1ccc(Cl)c(Cl)c1	-	-	-	-	-	.	-	-	-
CC1=NCCN1S(=O)(=O)c1c(C(C)C)cc(C(C)C)cc1C(C)C	-	-8.32	-	-	-	-	-	-	-
COc1ccc(N2CCN(Cc3cc4c(cc3Br)OCCO4)CC2)cc1	-	-	-	-	-	.	-	-	-
NC(=O)c1ccc(Oc2ccc3c(c2)CCC3)c([N+](=O)[O-])c1	-	-	-	-	-	.	-	-	-

Screens: PubChem, several laboratories
